What all share (type): cell-based
Test [1] addresses T1, Dihydroorotate dehydrogenase (quinone), mitochondrial (Homo sapiens, UniProt Q02127). Kind of test: Inhibition of DHODH in HEK293 cells assessed as reduction in number of viable cells at 6 to 193 uM measured upto 72 hrs by Celltiter-Glo assay. The following applies: dose 6-193 µM, time hrs <=72. In short, it runs like this: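 HEK-293 ISRE-Luc cells in DMEM with 10% FCS at 37°C, 5% CO2, treated with compound or DMSO; viable cells quantified by ATP content (CellTiter-Glo luminescence) after 24, 48 and 72 h. Expressed as percent of untreated cells at t = 0 h; means ± SD of two independent experiments.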

Test [2] has as its target T1, Dihydroorotate dehydrogenase (quinone), mitochondrial. Kind of test: Inhibition of DHODH in human HEK-293 cells transfected with ISRE-luciferase reporter gene assessed as increase in IFN-alpha mediated cellular response at 80 uM in presence of uridine measured after 24 hrs by luciferase reporter gene assay. The following applies: HEK293. Summed up:
(§1)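 ISRE-Luc HEK-293 cells exposed to increasing IFN-α concentrations with DMSO or compound (80 µM), supplemented with uridine (125 µM) or with 3 mM orotate or DHO. Reporter luciferase read after 24 h, normalized to DMSO + IFN-α 250 IU/ml. Means ± SD of three independent experiments; two-way ANOVA.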

Test [3] shares this target. Kind of test: Inhibition of DHODH in human HEK-293 cells transfected with ISRE-luciferase reporter gene assessed as increase in IFN-alpha mediated cellular response at 80 uM in presence of orotate measured after 24 hrs by luciferase reporter gene assay. The following applies: HEK293. Summed up: as §1
(In general: Reporter assays use an easily measured gene product as a stand-in for the process of interest.)

Test [4] has the same target. Kind of test: Inhibition of DHODH in human HEK293 cells transfected with ISRE-luciferase reporter gene assessed as increase in 30 IU/ml IFN-alpha stimulated IFIT3 mRNA expression at 80 uM measured after 16 hrs by RT-qPCR analysis relative to control. In short, it runs like this:
(§2)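 ISRE-Luc HEK cells co-treated with increasing IFN-α concentrations and DMSO or compound (80 µM) for 16 h. Total RNA extracted from 2×10^5 cells with DNase step; qPCR 35 cycles. CT values normalized to RPL13A and unstimulated controls (2^-ΔΔCT), expressed as fold change versus DMSO alone. Three independent experiments; two-way ANOVA with Bonferroni.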

For test [5] the target is unchanged. Kind of test: Inhibition of DHODH in human HEK293 cells transfected with ISRE-luciferase reporter gene assessed as increase in 250 IU/ml IFN-alpha stimulated IFIT3 mRNA expression at 80 uM measured after 16 hrs by RT-qPCR analysis relative to control. In short, it runs like this:
as §2

Test [6] shares this target. Kind of test: Inhibition of DHODH in human HEK293 cells assessed as increase in 125 IU/ml IFN-alpha stimulated ISG15 mRNA expression at 80 uM measured after 16 hrs by RT-qPCR analysis relative to control. Summed up: as §2
(In general: Real-time PCR tracks product formation cycle by cycle.)

Test [7] shares this target. Kind of test: Inhibition of DHODH in human HEK293 cells transfected with ISRE-luciferase reporter gene assessed as increase in 60 IU/ml IFN-alpha stimulated IFIT1 mRNA expression at 80 uM measured after 16 hrs by RT-qPCR analysis relative to control. In short, it runs like this:
as §2

The target is the same in test [8]. Kind of test: Inhibition of DHODH in human HEK293 cells transfected with ISRE-luciferase reporter gene assessed as increase in 125 IU/ml IFN-alpha stimulated IFIT1 mRNA expression at 80 uM measured after 16 hrs by RT-qPCR analysis relative to control. Summed up:
as §2

Test [9] shares this target. Kind of test: Inhibition of DHODH in human HEK293 cells transfected with ISRE-luciferase reporter gene assessed as increase in 30 IU/ml IFN-alpha stimulated IFIT2 mRNA expression at 80 uM measured after 16 hrs by RT-qPCR analysis relative to control. In short, it runs like this:
as §2

Test [10] shares this target. Kind of test: Inhibition of DHODH in human HEK293 cells transfected with ISRE-luciferase reporter gene assessed as increase in 60 IU/ml IFN-alpha stimulated IFIT2 mRNA expression at 80 uM measured after 16 hrs by RT-qPCR analysis relative to control. Summed up: as §2
Test [11] shares this target. Kind of test: Inhibition of DHODH in human HEK293 cells transfected with ISRE-luciferase reporter gene assessed as increase in 250 IU/ml IFN-alpha stimulated IFIT2 mRNA expression at 80 uM measured after 16 hrs by RT-qPCR analysis relative to control. In short, it runs like this: as §2
The target is the same in test [12]. Kind of test: Inhibition of DHODH in human HEK293 cells transfected with ISRE-luciferase reporter gene assessed as increase in 60 IU/ml IFN-alpha stimulated IFITM3 mRNA expression at 80 uM measured after 16 hrs by RT-qPCR analysis relative to control. In short, it runs like this: (§3)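 HEK-293 ISRE-Luc cells (DMEM, 10% FCS, 37°C, 5% CO2) were given increasing IFN-α doses together with DMSO or compound at 80 μM, then harvested at 16 h. RNA was extracted from 2×10^5 cells with DNase treatment. Transcripts were run by qPCR for 35 cycles and normalized to RPL13A and to unstimulated controls by 2^-ΔΔCT. Values are fold change versus DMSO; three independent experiments; two-way ANOVA with Bonferroni.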

For test [13] the target is unchanged. Kind of test: Inhibition of DHODH in human HEK293 cells transfected with ISRE-luciferase reporter gene assessed as increase in 250 IU/ml IFN-alpha stimulated MX2 mRNA expression at 80 uM measured after 16 hrs by RT-qPCR analysis relative to control. Summed up: as §2
Test [14] shares this target. Kind of test: Inhibition of DHODH in human HEK293 cells transfected with ISRE-luciferase reporter gene assessed as increase in 60 IU/ml IFN-alpha stimulated IFIT5 mRNA expression at 80 uM measured after 16 hrs by RT-qPCR analysis relative to control. Summed up:
as §3

Test [15] shares this target. Kind of test: Inhibition of DHODH in human HEK293 cells transfected with ISRE-luciferase reporter gene assessed as increase in 250 IU/ml IFN-alpha stimulated IFIT5 mRNA expression at 80 uM measured after 16 hrs by RT-qPCR analysis relative to control. Summed up:
as §2

The target is the same in test [16]. Kind of test: Inhibition of DHODH in human HEK293 cells transfected with ISRE-luciferase reporter gene assessed as increase in 60 IU/ml IFN-alpha stimulated PKR mRNA expression at 80 uM measured after 16 hrs by RT-qPCR analysis relative to control. Summed up: as §3
Test [17] shares this target. Kind of test: Inhibition of DHODH in human HEK293 cells transfected with ISRE-luciferase reporter gene assessed as increase in 60 IU/ml IFN-alpha stimulated PML mRNA expression at 80 uM measured after 16 hrs by RT-qPCR analysis relative to control. In short, it runs like this: as §3
For test [18] the target is unchanged. Kind of test: Inhibition of DHODH in human HEK293 cells transfected with ISRE-luciferase reporter gene assessed as increase in 125 IU/ml IFN-alpha stimulated PML mRNA expression at 80 uM measured after 16 hrs by RT-qPCR analysis relative to control. Summed up: as §2

Activity calls are given as the source filed them. The calls are words filed in the database; no cut-off is given here.

T1 sequence (Q02127 whole entry): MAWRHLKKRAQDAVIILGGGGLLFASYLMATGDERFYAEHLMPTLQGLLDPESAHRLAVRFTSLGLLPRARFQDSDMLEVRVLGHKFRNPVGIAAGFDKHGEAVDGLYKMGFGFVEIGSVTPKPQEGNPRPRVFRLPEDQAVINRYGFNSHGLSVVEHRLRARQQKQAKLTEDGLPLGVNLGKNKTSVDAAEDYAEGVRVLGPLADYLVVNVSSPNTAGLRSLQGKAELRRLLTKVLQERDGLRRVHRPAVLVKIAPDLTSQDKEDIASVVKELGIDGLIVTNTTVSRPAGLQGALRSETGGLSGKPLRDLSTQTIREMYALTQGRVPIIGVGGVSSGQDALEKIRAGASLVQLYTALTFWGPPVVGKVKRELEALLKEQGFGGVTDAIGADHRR

Regarding `O=C1OC2(CCCCC2)c2ccn(C3CC3)c(=O)c21`, the inhibition entry in test [1] was “Active”. The outcome in [2] and in test [3] was inactive. For the same molecule, the fold change (FC) in [4] was 39; in test [5], 129; in [6] it was 200; in [7], 85; in test [8], 115; in test [9], 26. Also, the fold change (FC) in [10] came out at 61; in [11], 165; in [12], 12; in test [13], 28; in [14], 3; in test [15], 5. For the same molecule, the values for the fold change (FC) in [16], in [17] and in test [18] were 3, 4 and 5, respectively.

Values taken from ChEMBL document CHEMBL4680118, “Cerpegin-derived furo[3,4-c]pyridine-3,4(1H,5H)-diones enhance cellular response to interferons by de novo pyrimidine biosynthesis inhibition” (Eur J Med Chem, 2020).
